The test system of data set [1] is Chlamydia trachomatis. The experiment in a line: Antibacterial activity against Chlamydia trachomatis 434/Bu serovar L2/ATCC VR-902B in HeLa 229 cells infected with cell lysates from 48 hrs at 2.5 uM compound treated HeLa 229 cells with Chlamydia trachomatis infection assessed as inhibition of reinfection and measured after 48 hrs post re-infection by DAPI staining based arrayscan automated microscopic method relative to control. The format is functional, organism-based. An outline of the steps: (§1)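 HeLa 229 cells infected with C. trachomatis L2 EBs at MOI 0.3–0.5; compound added in RPMI 1 h post infection; 44–48 h, then water lysis. 10-fold serial dilutions of lysate reinfect fresh HeLa; 44–46 h, methanol fixed, anti-Chlamydia/FITC antibody plus DAPI stain, IFUs counted by automated microscopy; % IFU versus DMSO control; three independent experiments, duplicates.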

The subject of data set [2] is Chlamydia trachomatis. The data set is described as follows: Antibacterial activity against Chlamydia trachomatis 434/Bu serovar L2/ATCC VR-902B in HeLa 229 cells infected with cell lysates from 48 hrs at 1 uM compound treated HeLa 229 cells with Chlamydia trachomatis infection assessed as inhibition of reinfection and measured after 48 hrs post re-infection by DAPI staining based arrayscan automated microscopic method relative to control. The format is functional, organism-based. An outline of the steps: as §1

The subject of data set [3] is HeLa 229. The data set is described as follows: Cytotoxicity against human HeLa 229 cells assessed as cell viability at 10 uM after 48 hrs resazurin dye based fluorescence method relative to control. The conditions noted are these: hela 229, 48 h. Put shortly: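 HeLa cells in colorless DMEM with 10% FBS, compound in 0.5% DMSO for 48 h; resazurin added, 3 h at 37 °C, 5% CO2, dark; fluorescence ex 535/em 595 nm; triplicate wells as percent of DMSO control.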

Data set [4] can be described thus: Solubility of compound in PBS at 0.2 to 0.5 mg after 48 hrs by LC-MS/MS based shake flask method. The format is physicochemical.
A short description of data set [5]: Apparent permeability from apical to basolateral side in human Caco2 cells at 1 uM after 15 to 60 mins by LC-MS/MS analysis. The class given is ADME, cell-based. The conditions noted are these: caco-2, 1 µM. Put shortly:
(§2)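 Caco-2 monolayers (passage 94–105) used on day 21 on filter supports; 1 μM donor solution applied apical or basolateral, pH 7.4 both chambers, 37 °C, 500 rpm stirring. Receiver sampled at 15, 30, 60 min, donor at 60 min for mass balance; LC-MS/MS with warfarin internal standard.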

Data set [6] can be described thus: Efflux ratio of apparent permeability in human Caco2 cells at 1 uM after 15 to 60 mins by LC-MS/MS analysis. The class given is ADME, cell-based. The conditions noted are these: caco-2, 1 µM. An outline of the steps: as §2
Data set [7] in a line: Fraction unbound in CD-1 mouse plasma at 10 uM incubated for 4 hrs by LC-MS/MS-based equilibrium dialysis method. The format is ADME, cell-free. An outline of the steps: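 Rapid equilibrium dialysis: 10% CD-1 mouse plasma in isotonic buffer spiked to 10 μM compound, 1% DMSO final, against phosphate buffer pH 7.4; 37 °C, 900 rpm, 4 h. Matrix-matched samples precipitated with methanol, LC-MS/MS; fu corrected for plasma dilution.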

Data set [8] can be described thus: Intrinsic clearance in human liver microsomes at 1 uM incubated for 5 to 60 mins in presence of NADPH by LC-MS/MS analysis. The format is ADME, Microsome. Put shortly:
(§3)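 Liver microsomes 0.5 mg/ml, compound 1 μM in 100 mM phosphate pH 7.4; started with 1 mM NADPH (final). Sampled 0–60 min, quenched in cold acetonitrile, parent remaining by LC-MS/MS; ln % remaining versus time fitted by linear regression.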

The nature of data set [9]: Intrinsic clearance in mouse liver microsomes at 1 uM incubated for 5 to 60 mins in presence of NADPH by LC-MS/MS analysis. The class given is ADME, Microsome. An outline of the steps: as §3
Data set [10] can be described thus: Half life in C3H/HeJ mouse at 1 mg/kg, iv measured upto 24 hrs. The format is ADME, organism-based. The conditions noted are these: in vivo. Put shortly: (§4)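 Female C3H mice, three per dose and route; IV as 50 μL tail-vein injection in PBS with 10% cremophor, 5% EtOH, 4% DMSO; PO as 100 μL gavage in lipid-vehicle/water emulsion. Tail-vein blood at 10 min (IV) and 0.5–24 h; acetonitrile mixed, methanol extracted, LC-MS/MS against spiked blank blood standards; non-compartmental analysis, errors as SD.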

Data set [11] can be described thus: Volume of distribution at steady state in C3H/HeJ mouse at 1 mg/kg, iv measured upto 24 hrs. The class given is ADME, organism-based. As to conditions: in vivo. An outline of the steps: as §4
Data set [12] can be described thus: Cmax in C3H/HeJ mouse at 10 mg/kg, po measured upto 24 hrs. The format is ADME, organism-based. Also on record: dose 10 mg/kg, route oral. As to conditions: in vivo. Put shortly:
as §4

Data set [13] relates to Chlamydia trachomatis. The experiment in a line: Antibacterial activity against Chlamydia trachomatis serovar D/ATCC VR-885 infected in C3H/HeJ mouse assessed as reduction in vaginal infection at 10 mg/kg, po BID administered 21 consecutive days by vaginal swab based immunostaining arrayscan automated microscopic method. The class given is functional, organism-based. The conditions noted are these: in the assay text read “7 consecutive days” for “21 consecutive days”. An outline of the steps:
(§5)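 Female C3H/HeJ mice given 2.4 mg medroxyprogesterone acetate s.c. 10 and 3 days before intravaginal infection (5000 CFU). Nine mice dosed by gavage 100 μL of 2.33 mg/mL emulsion, twice daily; vehicle and doxycycline groups. Vaginal swabs on days 2–21 titrated on HeLa cells, immunostained, counted by automated microscopy.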

Data set [14] can be described thus: Toxicity in C3H/HeJ mouse infected with Chlamydia trachomatis serovar D/ATCC VR-885 assessed as vital signs at 10 mg/kg, po BID administered 21 consecutive days. The format is organism-based. As to conditions: in vivo, in the assay text read “7 consecutive days” for “21 consecutive days”. An outline of the steps: as §5
A short description of data set [15]: Cmax in C3H/HeOuJ mouse at 1 mg/kg, iv measured upto 24 hrs. As to conditions: in vivo.
Data set [16] can be described thus: Tmax in C3H/HeOuJ mouse at 10 mg/kg, po measured upto 24 hrs. The conditions noted are these: in vivo.
Data set [17] can be described thus: Clearance in C3H/HeOuJ mouse at 1 mg/kg, iv measured upto 24 hrs. The conditions noted are these: in vivo.
The nature of data set [18]: Half life in C3H/HeOuJ mouse at 10 mg/kg, po measured upto 24 hrs. As to conditions: in vivo.
Data set [19] can be described thus: Oral bioavailability in C3H/HeOuJ mouse at 10 mg/kg measured upto 24 hrs. The conditions noted are these: in vivo.
Data set [20] can be described thus: AUC (0 to infinity) in C3H/HeOuJ mouse at 1 mg/kg, iv measured upto 24 hrs. The conditions noted are these: in vivo.
Data set [21] in a line: AUC (0 to infinity) in C3H/HeOuJ mouse at 10 mg/kg, po measured upto 24 hrs. As to conditions: in vivo.

In brackets after ≈: the same amount, converted by molar mass. Activity calls are given as the source filed them. The calls are words filed in the database; no cut-off is given here.

Consider `CS(=O)(=O)Nc1c(Cc2cccc3ccccc23)cc(=O)n2c1SCC2C(=O)Nc1ccccc1` (racemic), for which the figures for the inhibition in data set [1] and in data set [2] were 89% and 23%, respectively. The Activity in data set [3] is reported as 94%; in data set [14], “Non-Toxic”. Moreover, in data set [4], the thermodynamic solubility at 48 h was 1.3 µM (≈ 0.657 µg/mL). In addition, the Papp in [5] was found to be 30 ×10⁻⁶ cm/s. In [6], the Ratio came to 2. The compound further yielded a Fu in [7] of 0.39%. The CLH was found to be 39 µL/min/mg in [8] and 59 µL/min/mg in data set [9]. The t1/2 turned out to be 5.3 h in [10] and 2.6 h in [18]. Further, the Vdss in data set [11] came out at 0.62 L/kg. Also, the Cmax worked out at 3.7 µM in data set [12] and 1700 nM in [15]. Besides, the outcome in data set [13] was inactive. For the same compound, in [16], the Tmax came to 1 h. In [17], this compound yielded a CL of 0.01 L/h. This compound had a F in [19] of 41%. For the same compound, the results for the AUC in data set [20] and in [21] were 4.8 µM·h and 20.3 µM·h, respectively.

The values are drawn from ChEMBL document CHEMBL4373686, “Methyl sulfonamide substituents improve the pharmacokinetic properties of bicyclic 2-pyridone based Chlamydia trachomatis inhibitors” (Medchemcomm, 2019).
